tim10-1 inh: growth inhibitors of tim10-1 mutant yeast, primary screen, luminescence, uHTS; S. cerevisiae tim10-1 ts strain growth, BacTiter-Glo, 24 h; inhibition, % at 20 µM; actives 2.2% (n = 330,000);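 active = inhibition of at least 40%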;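 note: mutant grown at 25 °C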
tim23-1 inh: growth inhibitors of tim23-1 mutant yeast, primary screen, luminescence, uHTS; S. cerevisiae tim23-1 growth, BacTiter-Glo luminescence, 24 h; actives 1.3% (n = 330,000); inhibition, % at 20 µM;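 active = growth inhibition of the mutant yeast at or above 50%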;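 note: temperature-sensitive mutant grown at 25 °C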
CHOP UPR activ: activators of apoptotic CHOP UPR arm, primary screen, cell-based, CHO-CHOP luciferase reporter, luminescence, uHTS; UPR activation; percent of tunicamycin response over DMSO baseline; activation, % at 10 µM; actives 0.34% (n = 330,000); AID 449763, 2010;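 active = at 10 µM dose, activation of 40% or more, normalized to positive control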
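Assay system: CHO-CHOP cells, stable luciferase reporter of PERK-eIF2a-CHOP signalling / Buffer or medium: F12 plus 10% serum / Compound dosing: one dose, 10 µM in 0.5% DMSO / Times: 6 h compound treatment, 37 °C / Technique: luciferase luminescence / Read-out: % reporter activation, DMSO baseline versus tunicamycin full activation / Benchmarks: tunicamycin and DMSO controls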
TIM10 inh: growth inhibitors of isogenic TIM10 control yeast, primary screen, counter-screen for tim10-1 yeast inhibitor project, luminescence, uHTS; S. cerevisiae TIM10 strain growth, BacTiter-Glo luminescence, 24 h; inhibition, % at 10 µM; actives 1.4% (n = 330,000); AID 463195, 2010;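 active = inhibition of 40% or more at the single tested concentration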;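 note: wild-type TIM10 isogenic control strain grown at permissive 25 °C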
UPR XBP1 act: activators of adaptive XBP1 UPR arm, primary screen, cell-based, CHO-XBP1 luciferase reporter, luminescence, uHTS; IRE1-XBP1 UPR activation; percent of tunicamycin response, DMSO as zero; activation, % at 20 µM; actives 0.33% (n = 330,000);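 active = versus positive control, 20 µM dose yields 30% or more activation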
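incubation = overnight seeding at 37 °C, 6 h compound treatment at 37 °C | assay system = CHO-XBP1 cells stably carrying IRE1-XBP1-driven luciferase reporter | input = 1000 cells per well | detection = luciferase luminescence | dosing = single point, 20 µM final compound, 1% DMSO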
tim23-1 confirm: tim23-1 mutant yeast growth inhibitors, confirmation, luminescence, single concentration; shares compounds with tim23-1 inh; S. cerevisiae tim23-1 growth, BacTiter-Glo luminescence, 24 h; inhibition, % at 20 µM; actives 83% (n = 4,400); AID 463218, 2010;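 active = inhibition above about 39% in either of two replicate wells at 20 µM, limit read from the data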;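 note: temperature-sensitive tim23-1 mutant grown at 25 °C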
A number is an active result. Only some compounds are listed: those with a hit (about 3.9% of all), similar ones and a draw of the others.

For COc1cc2ccccc2cc1C(=O)Nc1ccc(Cc2ccncc2)cc1 the results were tim10-1 inh inactive, tim23-1 inh inactive, CHOP UPR activ inactive, TIM10 inh inactive and UPR XBP1 act inactive.
Screening O=C(NCc1csc(-c2cccs2)n1)Nc1cccc(Cl)c1 returned tim10-1 inh inactive, tim23-1 inh 53, CHOP UPR activ inactive, TIM10 inh inactive, UPR XBP1 act inactive and tim23-1 confirm 64.
Screening COc1ccc2[nH]c3c(c2c1)CCN1C(=O)C(CC(=O)NCCN2CCOCC2)C[C@H](C(=O)N2CCOCC2)[C@@]31C (some centres undefined) returned tim10-1 inh inactive, tim23-1 inh inactive, CHOP UPR activ inactive, TIM10 inh inactive and UPR XBP1 act inactive.
Cc1ccc(N(CC(=O)N2CCc3ccccc3C2)S(C)(=O)=O)cc1 was read as tim10-1 inh inactive, tim23-1 inh inactive, CHOP UPR activ inactive, TIM10 inh inactive and UPR XBP1 act inactive.
`COc1ccccc1NC(=O)C1CC(C)OC1=O` (centres undefined) gave tim10-1 inh inactive, tim23-1 inh inactive, CHOP UPR activ inactive, TIM10 inh inactive and UPR XBP1 act inactive.
Screening CCCCCCCCn1c(=O)c(C(=O)OC)c(N)c2ccccc21 returned tim10-1 inh inactive, tim23-1 inh 64, CHOP UPR activ inactive, TIM10 inh inactive, UPR XBP1 act inactive and tim23-1 confirm 44.
`O=C(O)/C=C\C(=O)Nc1ccc(Oc2ccc(Br)cc2)cc1` gave tim10-1 inh inactive, tim23-1 inh 53, CHOP UPR activ inactive, TIM10 inh inactive, UPR XBP1 act inactive and tim23-1 confirm inactive.
Cc1cc2c3c(c1)C(C)CC(C)(C)N3C(=O)C2=O (centres undefined) was read as tim10-1 inh inactive, tim23-1 inh 53, CHOP UPR activ inactive, TIM10 inh inactive, UPR XBP1 act inactive and tim23-1 confirm 55.
Screening CCC1CCCCN1S(=O)(=O)c1ccc(C(=O)Nc2nnc(-c3ccccc3Cl)o2)cc1 (centres undefined) returned tim10-1 inh inactive, tim23-1 inh inactive, CHOP UPR activ inactive, TIM10 inh inactive and UPR XBP1 act inactive.
For COc1ccc(S(=O)(=O)N2CCOCC2)cc1NC(=O)CSc1ccc(F)cc1 the results were tim10-1 inh inactive, tim23-1 inh inactive, CHOP UPR activ inactive, TIM10 inh inactive and UPR XBP1 act inactive.
Oc1ccc(/C=C/c2ccc3cccc(O)c3n2)cc1Br was read as tim10-1 inh inactive, tim23-1 inh 53, CHOP UPR activ inactive, TIM10 inh inactive, UPR XBP1 act inactive and tim23-1 confirm 71.
COc1ccccc1NC(=O)Cc1nnc(SCC(=O)c2ccc(F)cc2)n1C was read as tim10-1 inh inactive, tim23-1 inh inactive, CHOP UPR activ inactive, TIM10 inh inactive and UPR XBP1 act inactive.
For CCc1nc(C(N)=O)c2[nH]c(=O)n(-c3ccccc3F)c2n1 the results were tim10-1 inh inactive, tim23-1 inh inactive, CHOP UPR activ inactive, TIM10 inh inactive and UPR XBP1 act inactive.
`COc1cc2ccccc2cc1C(=O)Nc1ccc(C)cc1` gave tim10-1 inh inactive, tim23-1 inh 59, CHOP UPR activ inactive, TIM10 inh inactive, UPR XBP1 act inactive and tim23-1 confirm 64.
Screening COc1ccccc1C(=O)NC(=S)Nc1cccc2cc(O)ccc12 returned tim10-1 inh inactive, tim23-1 inh 54, CHOP UPR activ inactive, TIM10 inh inactive, UPR XBP1 act inactive and tim23-1 confirm 46.
Screening Clc1ccc(-c2cn3cccnc3n2)cc1 returned tim10-1 inh inactive, tim23-1 inh 53, CHOP UPR activ inactive, TIM10 inh inactive, UPR XBP1 act inactive and tim23-1 confirm inactive.
COc1cccc(-n2cc(CNC(=O)C3CCC(=O)N(C4CC4)C3)cn2)c1 (centres undefined) was read as tim10-1 inh inactive, tim23-1 inh inactive, CHOP UPR activ inactive, TIM10 inh inactive and UPR XBP1 act inactive.
For C=CCNC(=O)c1ccc2c3n(nc2c1)-c1ccc(Cl)cc1CO3 the results were tim10-1 inh inactive, tim23-1 inh 59, CHOP UPR activ inactive, TIM10 inh inactive, UPR XBP1 act inactive and tim23-1 confirm 50.
`Cc1cccc(NC(=O)c2cnc3sccn3c2=O)c1` gave tim10-1 inh inactive, tim23-1 inh inactive, CHOP UPR activ inactive, TIM10 inh inactive and UPR XBP1 act inactive.
For COc1ccc(-c2nc3ccccc3c(=O)n2CCOc2c(C)cccc2C)cc1 the results were tim10-1 inh inactive, tim23-1 inh inactive, CHOP UPR activ inactive, TIM10 inh inactive and UPR XBP1 act inactive.
`CCCc1nnc(NC(=O)CCC(=O)NC2CCCC2)s1` gave tim10-1 inh inactive, tim23-1 inh inactive, CHOP UPR activ inactive, TIM10 inh inactive and UPR XBP1 act inactive.
For O=C(On1c(-c2ccccc2)nc2ccccc2c1=O)c1ccco1 the results were tim10-1 inh inactive, tim23-1 inh 75, CHOP UPR activ inactive, TIM10 inh inactive, UPR XBP1 act inactive and tim23-1 confirm 57.
`CCOC(=O)c1c(-c2ccccc2)oc2ccc(O)cc12` gave tim10-1 inh inactive, tim23-1 inh 59, CHOP UPR activ inactive, TIM10 inh inactive, UPR XBP1 act inactive and tim23-1 confirm 56.
`COc1ccc(N=C(C)C2=C(O)COC2=O)cc1` gave tim10-1 inh inactive, tim23-1 inh 96, CHOP UPR activ inactive, TIM10 inh inactive, UPR XBP1 act inactive and tim23-1 confirm inactive.
`CCCCC(=O)NC(c1ccccc1)c1ccc2cccnc2c1O` (centres undefined) gave tim10-1 inh inactive, tim23-1 inh 66, CHOP UPR activ inactive, TIM10 inh inactive, UPR XBP1 act inactive and tim23-1 confirm 58.
COC(=O)c1sccc1NS(=O)(=O)c1ccccc1[N+](=O)[O-] was read as tim10-1 inh inactive, tim23-1 inh inactive, CHOP UPR activ inactive, TIM10 inh inactive and UPR XBP1 act inactive.
`CC(=O)NC(Cc1ccc(C)cc1)C(=O)NC1CCN(C(=O)NCc2ccccc2)CC1` (centres undefined) gave tim10-1 inh inactive, tim23-1 inh inactive, CHOP UPR activ inactive, TIM10 inh inactive and UPR XBP1 act inactive.
`COc1ccc2ccccc2c1/C=N\NC(=O)c1ccc(C)s1` gave tim10-1 inh inactive, tim23-1 inh 51, CHOP UPR activ inactive, TIM10 inh inactive, UPR XBP1 act inactive and tim23-1 confirm inactive.

Screens (PubChem BioAssay)
